# pIC50: −log10 of the molar value.
# Key:
# A498 = assay: Growth inhibition of human A498 cells; type: functional
# Summary of the method: (§1)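 Run by the US National Cancer Institute in vitro screen against a panel of 53–57 human tumor cell lines. GI₅₀ is defined as the molar concentration inhibiting 50% net cell growth. TGI is the concentration giving total growth inhibition.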
# SF-268 [1] = assay: (§2) Growth inhibition of human SF268 cells; type: functional; summary of the method: as §1
# SF-268 [2] = assay: as §2; type: functional; summary of the method: as §1; remark: listed apart in the source
# [3] = target: T1, Human immunodeficiency virus type 1 integrase (Human immunodeficiency virus 1, UniProt Q7ZJM1); assay: Inhibition of HIV1 integrase strand transfer activity
# Summary of the method: (§3)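 HIV-1 integrase (200 nM final) preincubated 30 min at 30 °C with inhibitor in buffer (pH 7.2 MOPS, NaCl, HEPES, EDTA, DTT, 10% glycerol, 7.5 mM MnCl₂, 0.1 mg/ml BSA, 2-mercaptoethanol, 10% DMSO). 20 nM 5'-³²P-labeled linear oligonucleotide substrate then added for 1 h. Quenched with formamide loading dye; products resolved on denaturing 20% polyacrylamide/urea gel. IC₅₀ reported for each step.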
# SN12C = assay: Growth inhibition of human SN12C cells; type: functional; summary of the method: as §1
# [4] = target: T1, Human immunodeficiency virus type 1 integrase; assay: Inhibition of HIV1 integrase 3' processing activity; summary of the method: as §3
# SNB-19 = assay: Growth inhibition of human SNB19 cells; type: functional; summary of the method: as §1
# HCC 2998 = assay: Growth inhibition of human HCC2998 cells; type: functional; summary of the method: as §1
# T47D = assay: Growth inhibition of human T47D cells; type: functional; summary of the method: as §1
# CCRF-CEM = assay: Growth inhibition of human CCRF-CEM cells; type: functional; summary of the method: as §1
# KM12 = assay: Growth inhibition of human KM12 cells; type: functional; summary of the method: as §1
# SNB-75 = assay: Growth inhibition of human SNB75 cells; type: functional; summary of the method: as §1
# EKVX = assay: Growth inhibition of human EKVX cells; type: functional; summary of the method: as §1
# Malme-3M = assay: Growth inhibition of human MALME-3M cells; type: functional; summary of the method: as §1
# SK-MEL-5 = assay: Growth inhibition of human SK-MEL-5 cells; type: functional; summary of the method: as §1
# HCT-116 = assay: Growth inhibition of human HCT116 cells; type: functional; summary of the method: as §1
# MOLT-4 = assay: Growth inhibition of human MOLT4 cells; type: functional; summary of the method: as §1
# M14 = assay: Growth inhibition of human M14 cells; type: functional; summary of the method: as §1
# NCI-H522 = assay: Growth inhibition of human NCI-H522 cells; type: functional; summary of the method: as §1
# UACC-62 = assay: Growth inhibition of human UACC62 cells; type: functional; summary of the method: as §1
# BT-549 = assay: Growth inhibition of human BT549 cells; type: functional; summary of the method: as §1
# HOP-62 = assay: Growth inhibition of human HOP62 cells; type: functional; summary of the method: as §1
# SR = assay: Growth inhibition of human SR cells; type: functional; summary of the method: as §1
# LOX IMVI = assay: Growth inhibition of human LOX IMVI cells; type: functional; conditions: for GI50 / TGI: Homo sapiens, LOX IMVI; summary of the method: as §1
# NCI-H322M = assay: Growth inhibition of human NCI-H322M cells; type: functional; summary of the method: as §1
# T1 sequence (Q7ZJM1 whole entry): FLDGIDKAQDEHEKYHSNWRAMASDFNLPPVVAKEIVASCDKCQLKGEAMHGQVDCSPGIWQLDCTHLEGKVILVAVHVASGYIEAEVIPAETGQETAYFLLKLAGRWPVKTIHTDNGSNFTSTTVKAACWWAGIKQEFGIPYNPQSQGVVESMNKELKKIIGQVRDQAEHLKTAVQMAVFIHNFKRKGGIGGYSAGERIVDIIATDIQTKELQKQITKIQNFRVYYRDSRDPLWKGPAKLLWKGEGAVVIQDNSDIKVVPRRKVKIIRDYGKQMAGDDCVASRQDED
smiles,measurement,setting,value
Cc1cc(S(=O)(=O)Nc2nc3cc(-c4ccc(Cl)cc4)sc3c(=O)n2Cc2ccccc2)c(S)cc1Cl,GI50,A498,> 100 µM
same,GI50,SF-268 [1],> 100 µM
same,GI50,SF-268 [2],> 100 µM
same,pIC50,[3],5.40
same,GI50,SN12C,> 100 µM
same,pIC50,[4],5.22
same,GI50,SNB-19,> 100 µM
same,GI50,HCC 2998,> 100 µM
same,GI50,T47D,> 100 µM
same,GI50,CCRF-CEM,> 100 µM
same,GI50,KM12,> 100 µM
same,GI50,SNB-75,> 100 µM
same,GI50,EKVX,> 100 µM
same,GI50,Malme-3M,> 100 µM
same,GI50,SK-MEL-5,> 100 µM
same,GI50,HCT-116,> 100 µM
same,GI50,MOLT-4,> 100 µM
same,GI50,M14,> 100 µM
same,GI50,NCI-H522,> 100 µM
same,GI50,UACC-62,> 100 µM
same,GI50,BT-549,> 100 µM
same,GI50,HOP-62,> 100 µM
same,GI50,SR,> 100 µM
same,GI50,LOX IMVI,> 100 µM
COc1cc2nc(NS(=O)(=O)c3cc(C)c(Cl)cc3S)n(N)c(=O)c2cc1OC,pIC50,[3],< 4.00
same,pIC50,[4],< 4.00
NC(=O)c1cc(S(=O)(=O)Nc2nc3ccccc3c(=O)[nH]2)c(SCc2ccccc2)cc1Cl,pIC50,[3],< 4.00
same,pIC50,[4],< 4.00
O=C(Nc1ccccc1)c1cc(S(=O)(=O)Nc2nc3ccccc3c(=O)[nH]2)c(SCc2ccccc2)cc1Cl,pIC50,[3],4.44
same,pIC50,[4],4.14
Cc1cc(S(=O)(=O)Nc2nc3cscc3c(=O)n2N)c(S)cc1Cl,GI50,SF-268 [1],17.7 µM
same,TGI,SF-268 [1],68.1 µM
same,pIC50,[3],4.37
same,pIC50,[4],4.16
same,GI50,SNB-75,15 µM
same,TGI,SNB-75,58.5 µM
Cc1cc(S(=O)(=O)Nc2nc3cc(-c4ccsc4)sc3c(=O)n2Cc2ccco2)c(S)cc1Cl,GI50,A498,> 100 µM
same,GI50,SF-268 [1],> 100 µM
same,GI50,SF-268 [2],> 100 µM
same,pIC50,[3],5.22
same,GI50,SN12C,> 100 µM
same,pIC50,[4],5.10
same,GI50,NCI-H322M,> 100 µM
same,GI50,SNB-19,> 100 µM
same,GI50,HCC 2998,> 100 µM
same,GI50,T47D,> 100 µM
same,GI50,CCRF-CEM,> 100 µM
same,GI50,KM12,> 100 µM
same,GI50,SNB-75,> 100 µM
same,GI50,EKVX,> 100 µM
same,GI50,Malme-3M,> 100 µM
same,GI50,SK-MEL-5,> 100 µM
same,GI50,HCT-116,> 100 µM
same,GI50,MOLT-4,> 100 µM
same,GI50,M14,> 100 µM
same,GI50,NCI-H522,> 100 µM
same,GI50,UACC-62,> 100 µM
same,GI50,BT-549,> 100 µM
same,GI50,HOP-62,> 100 µM
same,GI50,SR,> 100 µM
same,GI50,LOX IMVI,> 100 µM
Cc1cc(S(=O)(=O)Nc2nc3sc(C)c(C)c3c(=O)n2N)c(S)cc1Cl,pIC50,[3],4.41
same,pIC50,[4],4.26
COc1ccc(NC(=O)c2cc(S(=O)(=O)Nc3nc4ccccc4c(=O)[nH]3)c(SCc3ccccc3)cc2Cl)cc1,pIC50,[3],4.03
same,pIC50,[4],< 4.00
Cc1cc(S(=O)(=O)Nc2nc3ccsc3c(=O)n2N)c(S)cc1Cl,pIC50,[3],4.28
same,pIC50,[4],4.19
Cc1cc(S(=O)(=O)Nc2nc3n[nH]cc3c(=O)n2N)c(S)cc1Cl,pIC50,[3],< 4.00
same,pIC50,[4],< 4.00
Cc1ccc(NC(=O)c2cc(S(=O)(=O)Nc3nc4ccccc4c(=O)[nH]3)c(SCc3ccccc3)cc2Cl)cc1,pIC50,[3],4.11
same,pIC50,[4],< 4.00
Cc1cc(S(=O)(=O)Nc2nc3cscc3c(=O)n2Cc2ccccc2)c(S)cc1Cl,pIC50,[3],4.51
same,GI50,SN12C,16.6 µM
same,TGI,SN12C,54.5 µM
same,pIC50,[4],4.10
same,GI50,NCI-H322M,18.2 µM
same,TGI,NCI-H322M,45.9 µM
same,GI50,HCC 2998,18.9 µM
same,TGI,HCC 2998,68.5 µM
same,GI50,T47D,4.5 µM
same,TGI,T47D,40.8 µM
same,GI50,CCRF-CEM,14 µM
same,TGI,CCRF-CEM,47.6 µM
same,GI50,KM12,19.9 µM
same,TGI,KM12,74.7 µM
same,GI50,MOLT-4,3.9 µM
same,TGI,MOLT-4,32.5 µM
same,GI50,HOP-62,16.5 µM
same,TGI,HOP-62,39.3 µM
same,GI50,LOX IMVI,18.2 µM
same,TGI,LOX IMVI,51.6 µM
Cc1cc(S(=O)(=O)Nc2nc3ccccc3c(=O)n2N)c(S)cc1Cl,GI50,SF-268 [2],7.2 µM
same,TGI,SF-268 [2],40.1 µM
same,pIC50,[3],< 4.00
same,pIC50,[4],< 4.00
same,GI50,SNB-19,15.7 µM
same,TGI,SNB-19,47.2 µM
same,GI50,SNB-75,13.3 µM
same,TGI,SNB-75,32.7 µM
same,GI50,EKVX,14.8 µM
same,TGI,EKVX,29.2 µM
same,GI50,NCI-H522,19 µM
same,TGI,NCI-H522,50.8 µM
same,GI50,UACC-62,19.7 µM
same,TGI,UACC-62,49.2 µM
Cc1cc(S(=O)(=O)Nc2nc(N)n[nH]2)c(S)cc1Cl,pIC50,[3],5.31
same,pIC50,[4],5.32
Cc1cc(S(=O)(=O)Nc2nc3cc(Cl)ccc3c(=O)[nH]2)c(SCc2ccccc2)cc1Cl,pIC50,[3],4.48
same,pIC50,[4],4.33
Cc1cc(S(=O)(=O)Nc2nc(=O)c3ccccc3n2C)c(SCc2ccccc2)cc1Cl,pIC50,[3],4.05
same,pIC50,[4],< 4.00
Cc1cc(S(=O)(=O)Nc2nc3ccccc3c(=O)[nH]2)c(SCc2ccccc2)cc1Cl,pIC50,[3],4.08
same,pIC50,[4],< 4.00
Cc1cc(S(=O)(=O)Nc2nc3ccccc3c(=O)n2Cc2ccco2)c(S)cc1Cl,pIC50,[3],4.38
same,pIC50,[4],4.11
same,GI50,SNB-19,< 0.01 µM
same,TGI,SNB-19,88.8 µM
same,GI50,T47D,15 µM
same,TGI,T47D,81.4 µM
same,GI50,MOLT-4,18.6 µM
same,TGI,MOLT-4,70.6 µM
same,GI50,BT-549,15.7 µM
same,TGI,BT-549,51.9 µM
same,GI50,SR,19.5 µM
same,TGI,SR,40.7 µM
same,growth inhibitory concentration,LOX IMVI,16.1 µM
same,TGI,LOX IMVI,59.3 µM
O=C(Nc1ccc(Cl)cc1)c1cc(S(=O)(=O)Nc2nc3ccccc3c(=O)[nH]2)c(SCc2ccccc2)cc1Cl,pIC50,[3],4.28
same,pIC50,[4],< 4.00
Cc1cc(S(=O)(=O)Nc2nc3cc(C(C)(C)C)sc3c(=O)n2N)c(S)cc1Cl,pIC50,[3],4.46
same,pIC50,[4],4.22
Cc1cc(S(=O)(=O)Nc2nc3scc(C)c3c(=O)n2N)c(S)cc1Cl,pIC50,[3],4.09
same,pIC50,[4],< 4.00
Cc1cc(S(=O)(=O)Nc2nc3ccsc3c(=O)n2Cc2ccco2)c(S)cc1Cl,pIC50,[3],4.28
same,pIC50,[4],4.21
same,GI50,MOLT-4,19.4 µM
same,TGI,MOLT-4,84.2 µM
same,GI50,SR,9.9 µM
same,TGI,SR,29.7 µM
Cc1cc(S(=O)(=O)Nc2nc3cscc3c(=O)[nH]2)c(SCc2ccccc2)cc1Cl,pIC50,[3],4.11
same,pIC50,[4],< 4.00
Cc1cc(S(=O)(=O)Nc2nc3ccsc3c(=O)[nH]2)c(SCc2ccccc2)cc1Cl,pIC50,[3],4.15
same,pIC50,[4],< 4.00
Cc1cc(S(=O)(=O)Nc2nc3ccsc3c(=O)n2Cc2ccccc2)c(S)cc1Cl,GI50,A498,14.2 µM
same,TGI,A498,49.3 µM
same,pIC50,[3],4.54
same,pIC50,[4],4.28
same,GI50,NCI-H322M,19.5 µM
same,TGI,NCI-H322M,48.8 µM
same,GI50,KM12,19.9 µM
same,TGI,KM12,48.2 µM
same,GI50,Malme-3M,19.9 µM
same,TGI,Malme-3M,56.1 µM
same,GI50,SK-MEL-5,12.5 µM
same,TGI,SK-MEL-5,34.2 µM
same,GI50,HCT-116,19.2 µM
same,TGI,HCT-116,37.7 µM
same,GI50,M14,19.8 µM
same,TGI,M14,49.6 µM
same,GI50,UACC-62,19.5 µM
same,TGI,UACC-62,44.4 µM
same,GI50,HOP-62,19.7 µM
same,TGI,HOP-62,46.6 µM
Cc1cc(S(=O)(=O)Nc2nc3cc(-c4ccccc4)sc3c(=O)n2Cc2ccccc2)c(S)cc1Cl,GI50,A498,> 100 µM
same,GI50,SF-268 [1],> 100 µM
same,GI50,SF-268 [2],> 100 µM
same,pIC50,[3],5.22
same,GI50,SN12C,> 100 µM
same,pIC50,[4],5.05
same,GI50,NCI-H322M,> 100 µM
same,GI50,SNB-19,> 100 µM
same,GI50,HCC 2998,> 100 µM
same,GI50,T47D,> 100 µM
same,GI50,CCRF-CEM,> 100 µM
same,GI50,KM12,> 100 µM
same,GI50,SNB-75,> 100 µM
same,GI50,EKVX,> 100 µM
same,GI50,Malme-3M,> 100 µM
same,GI50,SK-MEL-5,> 100 µM
same,GI50,HCT-116,> 100 µM
same,GI50,MOLT-4,> 100 µM
same,GI50,M14,> 100 µM
same,GI50,NCI-H522,> 100 µM
same,GI50,UACC-62,> 100 µM
same,GI50,BT-549,> 100 µM
same,GI50,HOP-62,> 100 µM
same,GI50,SR,> 100 µM
same,GI50,LOX IMVI,> 100 µM
Cc1cc(S(=O)(=O)Nc2nc3cc(C(C)(C)C)sc3c(=O)n2Cc2ccccc2)c(S)cc1Cl,pIC50,[3],5.40
same,pIC50,[4],4.66
